Measured values published in ChEMBL document CHEMBL2321812 (J Med Chem, 2013).
Active and inactive are the calls of the source. No cut-off for these calls is given here.

Experiments:
[1] = Half life in human liver microsomes; assay type: ADME, Microsome
[2] = target: T1, Poly [ADP-ribose] polymerase tankyrase-2 (Homo sapiens, UniProt Q9H2K2); assay: Inhibition of TNKS2 (unknown origin) by NAD+-dependent autopoly(ADP ribosyl)lation assay
T1 sequence (Q9H2K2 whole entry): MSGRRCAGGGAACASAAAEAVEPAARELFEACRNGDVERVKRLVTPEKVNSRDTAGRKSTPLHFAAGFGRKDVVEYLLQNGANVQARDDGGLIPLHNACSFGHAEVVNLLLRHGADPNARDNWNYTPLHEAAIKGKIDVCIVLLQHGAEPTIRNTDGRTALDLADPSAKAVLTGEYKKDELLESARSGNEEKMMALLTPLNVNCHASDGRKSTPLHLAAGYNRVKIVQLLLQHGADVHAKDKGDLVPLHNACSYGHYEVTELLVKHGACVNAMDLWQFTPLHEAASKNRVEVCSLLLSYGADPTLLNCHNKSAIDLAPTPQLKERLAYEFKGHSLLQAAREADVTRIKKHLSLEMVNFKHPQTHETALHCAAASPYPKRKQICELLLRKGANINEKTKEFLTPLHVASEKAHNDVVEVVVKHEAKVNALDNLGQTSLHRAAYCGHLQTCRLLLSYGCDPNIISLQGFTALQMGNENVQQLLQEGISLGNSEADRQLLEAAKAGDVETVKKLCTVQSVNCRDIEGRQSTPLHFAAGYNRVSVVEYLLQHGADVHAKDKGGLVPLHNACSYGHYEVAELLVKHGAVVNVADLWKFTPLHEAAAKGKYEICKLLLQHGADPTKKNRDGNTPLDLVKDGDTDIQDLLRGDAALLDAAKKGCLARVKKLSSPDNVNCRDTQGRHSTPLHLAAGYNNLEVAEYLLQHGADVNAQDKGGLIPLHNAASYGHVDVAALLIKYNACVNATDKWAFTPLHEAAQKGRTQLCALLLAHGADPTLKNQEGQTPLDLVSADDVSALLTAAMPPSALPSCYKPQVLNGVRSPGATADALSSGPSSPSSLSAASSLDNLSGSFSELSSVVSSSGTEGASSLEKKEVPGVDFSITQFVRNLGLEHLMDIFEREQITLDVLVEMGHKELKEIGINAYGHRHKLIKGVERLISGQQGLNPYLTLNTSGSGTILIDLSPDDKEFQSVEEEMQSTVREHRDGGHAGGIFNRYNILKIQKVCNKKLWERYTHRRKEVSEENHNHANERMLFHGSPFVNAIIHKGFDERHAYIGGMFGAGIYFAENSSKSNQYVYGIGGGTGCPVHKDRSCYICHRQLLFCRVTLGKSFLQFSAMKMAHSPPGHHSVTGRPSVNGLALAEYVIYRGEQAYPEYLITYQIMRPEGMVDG

Tankyrase 1/2 = target: T2, Tankyrase 1/2 (Homo sapiens, UniProt Q9H2K2+O95271); assay: Inhibition of TNKS1/2 in HEK293 cells assessed as inhibition of Wnt/beta-catenin pathway after 24 hrs by luciferase reporter gene assay; assay type: cell-based
T2 sequence (Q9H2K2 whole entry): T1 sequence (Q9H2K2 whole entry)
T2 sequence (O95271 whole entry): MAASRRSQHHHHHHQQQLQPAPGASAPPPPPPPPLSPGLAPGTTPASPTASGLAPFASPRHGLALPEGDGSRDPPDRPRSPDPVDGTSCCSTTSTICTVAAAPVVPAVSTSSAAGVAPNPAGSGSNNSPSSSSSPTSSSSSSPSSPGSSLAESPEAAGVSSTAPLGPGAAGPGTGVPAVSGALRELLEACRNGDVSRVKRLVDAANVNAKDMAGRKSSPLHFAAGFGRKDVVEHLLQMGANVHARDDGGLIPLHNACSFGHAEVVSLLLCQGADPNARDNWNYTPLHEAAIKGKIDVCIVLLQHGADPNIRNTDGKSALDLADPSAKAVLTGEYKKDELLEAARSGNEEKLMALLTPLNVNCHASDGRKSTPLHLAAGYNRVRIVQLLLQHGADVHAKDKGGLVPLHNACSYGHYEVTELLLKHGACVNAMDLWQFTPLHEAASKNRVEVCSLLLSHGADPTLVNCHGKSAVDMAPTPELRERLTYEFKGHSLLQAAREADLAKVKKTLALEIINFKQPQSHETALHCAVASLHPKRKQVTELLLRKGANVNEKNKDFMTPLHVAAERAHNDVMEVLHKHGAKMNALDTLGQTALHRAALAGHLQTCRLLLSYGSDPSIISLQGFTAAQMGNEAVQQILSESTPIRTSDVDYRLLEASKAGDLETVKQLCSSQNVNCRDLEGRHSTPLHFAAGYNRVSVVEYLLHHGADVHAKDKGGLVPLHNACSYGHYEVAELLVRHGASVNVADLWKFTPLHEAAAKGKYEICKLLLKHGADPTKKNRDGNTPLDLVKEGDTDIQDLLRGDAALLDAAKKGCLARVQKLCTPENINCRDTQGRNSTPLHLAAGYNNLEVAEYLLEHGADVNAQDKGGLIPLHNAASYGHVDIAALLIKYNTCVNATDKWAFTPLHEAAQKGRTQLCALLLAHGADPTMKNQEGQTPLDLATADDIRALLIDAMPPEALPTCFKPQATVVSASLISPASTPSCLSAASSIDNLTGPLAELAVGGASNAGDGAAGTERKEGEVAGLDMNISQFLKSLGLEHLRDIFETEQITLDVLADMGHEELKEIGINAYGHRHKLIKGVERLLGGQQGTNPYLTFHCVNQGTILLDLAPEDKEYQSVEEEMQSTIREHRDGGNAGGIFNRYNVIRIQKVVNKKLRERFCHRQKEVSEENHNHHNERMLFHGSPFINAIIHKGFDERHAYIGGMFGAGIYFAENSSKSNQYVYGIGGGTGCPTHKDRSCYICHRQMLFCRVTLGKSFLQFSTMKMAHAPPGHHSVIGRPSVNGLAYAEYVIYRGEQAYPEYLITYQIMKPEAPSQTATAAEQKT

[3] = target: Tankyrase 1/2 (Homo sapiens) (UniProt Q9H2K2+O95271); assay: Inhibition of TNKS1/2 in HEK293 cells assessed as inhibition of Wnt/[…] pathway at 10 uM after 24 hrs by luciferase reporter gene assay; assay type: cell-based
Method in brief: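 ST-Luc/Ren HEK293 cells (stable SuperTOP-Flash, 7× TCF sites) were seeded at 40,000 per well on poly-L-lysine. After 24 h, cells got compound for 24 h in 50% Wnt3a-conditioned medium from L Wnt3a cells. Lysates were read for firefly and Renilla luciferase by dual-luciferase luminescence.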

Structure (SMILES)	half-life [1]	IC50 (Tankyrase 1/2)	further results
N#Cc1ccc(-c2nnc(CSc3nnc(-c4ccncc4)n3-c3ccccc3Cl)o2)cc1	2.4 min		
COc1cc(-c2nnc(/C=C/c3nnc(-c4ccc(S(C)(=O)=O)cn4)n3-c3ccccc3Cl)o2)ccn1	37 min		
COc1ccc(-n2c(OCc3nc(-c4ccc(C)cc4)no3)nnc2-c2ccncc2)cc1		> 10 µM	IC50 [2]: > 10 µM
Oc1cc(-c2nnc(/C=C/c3nnc(-c4ccc(F)cc4)n3-c3ccccc3Cl)o2)ccn1	128 min		
Cc1nnc(SCc2nnc(-c3ccc(Cl)cc3)o2)n1-c1ccccc1Cl		4.5 µM	
CS(=O)(=O)c1ccc(-c2nnc(SCc3nnc(-c4ccc(Cl)cc4)o3)n2-c2ccccc2Cl)nc1	4 min		
COc1ccc(-n2c(NCc3nc(-c4ccc(C)cc4)no3)nnc2-c2ccncc2)cc1	6.5 min	> 10 µM	IC50 [2]: > 10 µM
NCCCOCCCOc1cccc(-c2noc(CSc3nnc(-c4ccncc4)n3-c3ccccc3Cl)n2)c1		3.92 µM	
Cc1cc2nc(CSc3nnc(-c4ccncc4)n3-c3ccccc3Cl)cc(=O)n2cc1C	7 min		
N#Cc1ccc(-c2nnc(CSc3nnc(-c4ccncc4)n3-c3ccncc3Cl)o2)cc1			inhibition [3]: inactive
Cc1ccc(-c2nnc(CCc3nnc(-c4ccncc4)n3-c3ccccc3Cl)o2)cc1	7 min		
Cc1ccc(-c2noc(CSc3ncc(-c4ccncc4)n3-c3ccccc3C)n2)cc1		> 10 µM	
COc1ccc(-n2c(SCc3nc(-c4ccc(C)cc4)no3)nnc2-c2ccncc2)cc1	3 min	1.01 µM	IC50 [2]: 0.46 µM
